We go through 1 molecule from BindingDB's records for doi:10.1021/np800692t (Chinese Academy of Sciences, 2010).

pIC50: −log10 of the molar value.

The target in this assay is Signal transducer and activator of transcription 3 (Homo sapiens, UniProt P40763). Nature of the assay: Inhibition of STAT3 by Western blotting. Put shortly:
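Phosphotyrosine Stat3 levels in treated cells, tested up to 10 µM. Cells washed in ice-cold PBS, lysed in SDS sample buffer, equal protein run on SDS-PAGE and transferred to PVDF. Blots blocked in 5% nonfat milk/TBST, then phospho-Stat3 and β-tubulin antibodies at 4 °C overnight, secondary 2 h room temperature, ECL detection. IC50 derived.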

Sequence of Signal transducer and activator of transcription 3 (P40763 whole entry): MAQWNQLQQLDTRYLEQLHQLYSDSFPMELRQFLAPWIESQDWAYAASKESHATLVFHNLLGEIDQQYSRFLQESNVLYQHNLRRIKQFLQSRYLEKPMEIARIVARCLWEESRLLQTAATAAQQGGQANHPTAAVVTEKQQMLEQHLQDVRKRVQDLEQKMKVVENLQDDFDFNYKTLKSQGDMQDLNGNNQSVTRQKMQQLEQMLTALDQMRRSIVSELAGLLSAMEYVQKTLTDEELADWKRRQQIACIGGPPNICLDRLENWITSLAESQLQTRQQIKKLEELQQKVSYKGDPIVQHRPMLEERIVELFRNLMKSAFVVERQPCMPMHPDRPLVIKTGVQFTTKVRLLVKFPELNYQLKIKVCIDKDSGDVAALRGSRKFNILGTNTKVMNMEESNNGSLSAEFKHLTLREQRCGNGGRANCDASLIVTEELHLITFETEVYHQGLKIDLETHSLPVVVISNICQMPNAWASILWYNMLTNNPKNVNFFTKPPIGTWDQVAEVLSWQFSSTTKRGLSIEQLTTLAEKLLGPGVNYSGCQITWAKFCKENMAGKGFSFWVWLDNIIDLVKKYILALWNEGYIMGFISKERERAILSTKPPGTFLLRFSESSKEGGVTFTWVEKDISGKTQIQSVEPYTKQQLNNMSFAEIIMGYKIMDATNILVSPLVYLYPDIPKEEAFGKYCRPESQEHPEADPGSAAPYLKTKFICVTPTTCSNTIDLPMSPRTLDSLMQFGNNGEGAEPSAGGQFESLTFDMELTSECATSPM

The pIC50 is −log10 of the IC50, conventionally taken in molar units. A higher pIC50 goes with a low IC50. Regarding `CC(=O)OC(C)(C)/C=C/C(=O)[C@](C)(O)[C@H]1[C@H](O)C[C@@]2(C)[C@@H]3CC=C4[C@H](C[C@H](O)C(=O)C4(C)C)[C@]3(C)C(=O)C[C@]12C` [CUCURBITACIN B], the pIC50 is 5.52.
